From ChEMBL document CHEMBL1152767, “Synthesis and pharmacological evaluation of new arylpiperazines N-[4-[4-(aryl) piperazine-1-yl]-phenyl]-amine derivatives: putative role of 5-HT1A receptors” (2009)
Calls of active or inactive are those of the source. The rule behind the calls is not given here.

Columns and labels:
Rattus norvegicus [1] = experiment: Anxiolytic activity in Wistar rat assessed as total number of entries at 3 mg/kg, ip administered 60 mins before evaluation and measured during 5 mins by elevated plus-maze test; assay type: functional; settings: route intraperitoneal
Summary of the method: (§1)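 Male Wistar rats, 6–8 weeks, 120–150 g, given test agents ip (2 ml/kg; vehicle saline with 1% tween 80 and 1% DMSO) 60 min before testing; WAY-100635 0.5 mg/kg ip 15 min before treatment where used. Maze: two open, two closed arms 50 × 10 cm, raised 50 cm; rat placed centrally facing open arm; 5 min video recording; mean ± S.E.M., n = 8.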

Rattus norvegicus [2] = experiment: Anxiolytic activity in Wistar rat assessed as number of entries into open arms at 3 mg/kg, ip administered 60 mins before evaluation and measured during 5 mins by elevated plus-maze test; assay type: functional; settings: route intraperitoneal; summary of the method: as §1
Rattus norvegicus [3] = experiment: Anxiolytic activity in Wistar rat assessed as time spent into open arms at 3 mg/kg, ip administered 60 mins before evaluation and measured during 5 mins by elevated plus-maze test; assay type: functional; settings: route intraperitoneal; summary of the method: as §1
Rattus norvegicus [4] = experiment: Anxiolytic activity in Wistar rat assessed as number of entries into closed arms at 3 mg/kg, ip administered 60 mins before evaluation and measured during 5 mins by elevated plus-maze test; assay type: functional; settings: route intraperitoneal; summary of the method: as §1
Rattus norvegicus [5] = experiment: Anxiolytic activity in ip dosed Wistar rat assessed as decrease in glutathione reductase activity in brain; assay type: functional; design: scale not given: the % may be the effect or the level left
Summary of the method: (§2)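 Rat brain homogenised at 20% in 0.1 M potassium phosphate pH 7.4 with 0.25 M sucrose; spun 800g then 10,500g (4 °C) to give post-mitochondrial supernatant for glutathione reductase, and further 36,000g 1 h for cytosol for glyoxalase 1 (modified Racker method); protein by Lowry with BSA standard.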

Rattus norvegicus [6] = experiment: Anxiolytic activity in ip dosed Wistar rat assessed as decrease in extracellular serotonin level in brain coadministered with WAY-100635 relative to control; assay type: functional; design: scale not given: the % may be the effect or the level left
Summary of the method: (§3)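 Male Wistar rats dosed ip (vehicle saline/1% tween 80/1% DMSO), WAY-100635 0.5 mg/kg ip 15 min prior where used; decapitated 1 h after dosing, brains frozen at -80 °C. Tissue sonicated in 0.4 M perchloric acid, citrate/phosphate/EDTA added, centrifuged 12,000g at 4 °C; supernatant run on reversed-phase C18 HPLC with fluorescence detection (ex 280, em 340 nm).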

Rattus norvegicus [7] = experiment: Anxiolytic activity in ip dosed Wistar rat assessed as decrease in glyoxalase 1 activity in brain; assay type: functional; design: scale not given: the % may be the effect or the level left; summary of the method: as §2
Rattus norvegicus [8] = experiment: Anxiolytic activity in Wistar rat assessed as blocked of time spent into open arms at 3 mg/kg, ip administered 60 mins before evaluation and measured during 5 mins by elevated plus-maze test in presence of 0.5 mg/kg, ip WAY-100635; assay type: functional, organism-based; summary of the method: as §1
Rattus norvegicus [9] = experiment: Anxiolytic activity in Wistar rat assessed as decrease in extracellular serotonin level in brain at 3 mg/kg, ip in presence of WAY-100635 relative to control; assay type: functional; design: scale not given: the % may be the effect or the level left; settings: route intraperitoneal; summary of the method: as §3
Rattus norvegicus [10] = experiment: Anxiolytic activity in Wistar rat assessed as decrease in extracellular serotonin level in brain at 3 mg/kg, ip relative to control; assay type: functional, organism-based; design: dose 3 mg/kg; summary of the method: as §3
Rattus norvegicus [11] = experiment: Anxiolytic activity in Wistar rat assessed as decrease in time spent into open arms treated ip 60 mins before evaluation and measured during 5 mins by elevated plus-maze test in presence of WAY-100635; assay type: functional; design: scale not given: the % may be the effect or the level left; summary of the method: as §1
Rattus norvegicus [12] = experiment: Anxiolytic activity in Wistar rat assessed as time spent into open arms at 1 mg/kg, ip administered 60 mins before evaluation and measured during 5 mins by elevated plus-maze test; assay type: functional; settings: route intraperitoneal
Summary of the method: (§4)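 Male Wistar rats, 6–8 weeks, 120–150 g, housed at 25 ± 2 °C with free food and water. Dosed ip at 2 ml/kg in saline with 1% tween 80 and 1% DMSO, which alone served as control; n = 8. Maze arms 50 × 10 cm, 50 cm above floor. Rat placed centrally facing an open arm, recorded by camera between 9:00 and 15:00 h.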

Rattus norvegicus [13] = experiment: Anxiolytic activity in Wistar rat assessed as number of entries into open arms at 1 mg/kg, ip administered 60 mins before evaluation and measured during 5 mins by elevated plus-maze test; assay type: functional; settings: route intraperitoneal; summary of the method: as §4
Rattus norvegicus [14] = experiment: Anxiolytic activity in Wistar rat assessed as number of entries into closed arms at 1 mg/kg, ip administered 60 mins before evaluation and measured during 5 mins by elevated plus-maze test; assay type: functional; settings: route intraperitoneal; summary of the method: as §4
Rattus norvegicus [15] = experiment: Anxiolytic activity in Wistar rat assessed as total number of entries at 1 mg/kg, ip administered 60 mins before evaluation and measured during 5 mins by elevated plus-maze test; assay type: functional; settings: route intraperitoneal; summary of the method: as §4
Rattus norvegicus [16] = experiment: Anxiolytic activity in Wistar rat assessed as number of entries into closed arms at 5 mg/kg, ip administered 60 mins before evaluation and measured during 5 mins by elevated plus-maze test; assay type: functional; settings: route intraperitoneal; summary of the method: as §4
Rattus norvegicus [17] = experiment: Anxiolytic activity in Wistar rat assessed as time spent into open arms at 5 mg/kg, ip administered 60 mins before evaluation and measured during 5 mins by elevated plus-maze test; assay type: functional; settings: route intraperitoneal; summary of the method: as §4
Rattus norvegicus [18] = experiment: Anxiolytic activity in Wistar rat assessed as number of entries into open arms at 5 mg/kg, ip administered 60 mins before evaluation and measured during 5 mins by elevated plus-maze test; assay type: functional; settings: route intraperitoneal; summary of the method: as §4
Rattus norvegicus [19] = experiment: Anxiolytic activity in Wistar rat assessed as total number of entries at 5 mg/kg, ip administered 60 mins before evaluation and measured during 5 mins by elevated plus-maze test; assay type: functional; settings: route intraperitoneal; summary of the method: as §4

| SMILES | Activity (Rattus norvegicus [1]) | Activity (Rattus norvegicus [2]) [%] | Activity (Rattus norvegicus [3]) [%] | Activity (Rattus norvegicus [4]) | further results |
| --- | --- | --- | --- | --- | --- |
| CC(=O)Nc1ccc(N2CCN(CCc3ccccc3)CC2)cc1 | 13.86 | 25.98 | 53.67 | 10.26 |  |
| CCOC(=O)Nc1ccc(N2CCN(CCc3ccccc3)CC2)cc1 | 13.85 | 28.49 | 53.94 | 9.91 |  |
| CCOC(=O)Nc1ccc(N2CCN(c3ccccc3)CC2)cc1 | 15.48 | 40.64 | 87.6 | 9.19 | Activity (Rattus norvegicus [5]): 15%; Activity (Rattus norvegicus [6]): 30%; Activity (Rattus norvegicus [7]): 20%; Activity (Rattus norvegicus [8]): inactive; Activity (Rattus norvegicus [9]): 38%; Activity (Rattus norvegicus [10]): Active; Activity (Rattus norvegicus [11]): 35% |
| CC(=O)Nc1ccc(N2CCN(c3ccccc3Cl)CC2)cc1 | 16.82 | 26.89 | 57.3 | 12.3 |  |
| O=C(Nc1ccc(N2CCN(c3ccccc3Cl)CC2)cc1)c1ccc(Cl)nc1 | 12.98 | 24.56 | 53.67 | 9.8 |  |
| CC(=O)Nc1ccc(N2CCN(c3ccccc3)CC2)cc1 | 14.28 | 29.42 | 62.67 | 10.08 |  |
| CN1C(=O)CN=C(c2ccccc2)c2cc(Cl)ccc21 [DIAZEPAM] |  |  |  |  | Activity (Rattus norvegicus [12]): 105.36%; Activity (Rattus norvegicus [13]): 45.16%; Activity (Rattus norvegicus [14]): 10.13; Activity (Rattus norvegicus [15]): 18.47 |
| O=C(Nc1ccc(N2CCN(CCc3ccccc3)CC2)cc1)c1ccc(Cl)nc1 | 14.48 | 22.9 | 50.58 | 11.17 |  |
| COc1ccccc1N1CCN(c2ccc(NC(=O)c3ccc(Cl)nc3)cc2)CC1 | 15.26 | 28.42 | 54.69 | 10.93 |  |
| COc1ccccc1N1CCN(c2ccc(NC(C)=O)cc2)CC1 | 15.45 | 28.74 | 58.77 | 9.01 |  |
| O=C(Nc1ccc(N2CCN(c3ccccc3)CC2)cc1)c1ccc(Cl)nc1 | 16.46 | 27.48 | 56.94 | 11.94 |  |
| CCOC(=O)Nc1ccc(N2CCN(c3ccccc3OC)CC2)cc1 | 18.21 | 35.23 | 84.36 | 11.8 | Activity (Rattus norvegicus [5]): 12%; Activity (Rattus norvegicus [6]): 24%; Activity (Rattus norvegicus [7]): 17%; Activity (Rattus norvegicus [9]): 32%; Activity (Rattus norvegicus [10]): Active; Activity (Rattus norvegicus [11]): 20% |
| O=C1CC2(CCCC2)CC(=O)N1CCCCN1CCN(c2ncccn2)CC1 [BUSPIRONE] |  |  |  |  | Activity (Rattus norvegicus [16]): 8.91; Activity (Rattus norvegicus [17]): 85.56%; Activity (Rattus norvegicus [18]): 37.52%; Activity (Rattus norvegicus [19]): 14.26 |
| CCOC(=O)Nc1ccc(N2CCN(c3ccccc3Cl)CC2)cc1 | 13.98 | 30.27 | 58.98 | 9.75 |  |
